According to paper PMC4893934 (European journal of medicinal chemistry, 2016):
Several values for one entry are separate records, joined by “and”; a condition that tells them apart may be missing. Equal entries are not always repeated.

Columns and labels:
[1] = system: mutant IDH1 activity (2-HG production) in IDH1-R132H-mutated astrocytoma cell line; format: cell-based; conditions: 50 µM, 8 h post-incubation, IDH1-mutated astrocytoma cells
Outline: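 Isogenic anaplastic astrocytoma lines (WHO grade III-derived subclone with native IDH1-R132H; WT-IDH1 control) were seeded in duplicate at 30,000/well. At confluency, medium was replaced with test compound at 50 µM final (from 20 mM DMSO stock), n=2/experiment, under standard culture conditions. Supernatant was sampled at 4 and 8 h and stored at -80°C. D-2-HG was measured by LC-MS/MS. Controls were vehicle-treated mutant and WT cells.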

IDH1-R132H = IDH1-R132H (Homo sapiens, UniProt O75874, R132H); experiment: Mutant IDH1 inhibition assay with purified enzyme; format: biochemical; conditions: for IC50: IC50 against the mutant IDH1, purified IDH1-R132H enzyme; for inhibition at 392 µM: read-out: maximal enzyme inhibition (inhibitory efficiency), purified IDH1-R132H enzyme, tested range 0.19 – 392 µM
Sequence of IDH1-R132H (O75874 whole entry R132H): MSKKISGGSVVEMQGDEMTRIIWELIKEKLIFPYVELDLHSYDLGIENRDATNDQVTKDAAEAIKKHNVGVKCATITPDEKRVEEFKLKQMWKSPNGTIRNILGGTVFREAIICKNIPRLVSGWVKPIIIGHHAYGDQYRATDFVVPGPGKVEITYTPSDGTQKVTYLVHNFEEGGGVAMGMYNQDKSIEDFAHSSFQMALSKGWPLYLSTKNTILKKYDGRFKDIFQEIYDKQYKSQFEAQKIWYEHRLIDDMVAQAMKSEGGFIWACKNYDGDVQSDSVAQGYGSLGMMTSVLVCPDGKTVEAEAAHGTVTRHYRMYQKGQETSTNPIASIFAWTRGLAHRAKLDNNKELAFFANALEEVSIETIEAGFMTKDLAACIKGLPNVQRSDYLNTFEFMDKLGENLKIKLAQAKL

mutant IDH1-R132H enzyme = conditions: read-out: IC50 against the mutant IDH1-R132H enzyme; cited from earlier work
[2] = Tissue distribution studies; format: in vivo, BALB/C mice; conditions: for Biodistribution, Bladder / Biodistribution, Blood / Biodistribution, Bone / Biodistribution, Brain / Biodistribution, Heart / Biodistribution, Intestines / Biodistribution, Kidneys / Biodistribution, Liver / Biodistribution, Lungs / Biodistribution, Muscle / Biodistribution, Skin / Biodistribution, Spleen / Biodistribution, Stomach / Biodistribution, Thyroid: mean ± SD, n=5
[3] = system: IDH1-R132H mutant and WT-IDH1 astrocytoma cell lines; experiment: Cell uptake studies of labeled inhibitors; format: cell-based; conditions: for cell uptake, % of the added activity: mutant IDH1 cell line
Outline: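 IDH1-R132H and isogenic WT-IDH1 astrocytoma cells were plated about 24 h ahead at 20,000–30,000/well, then PBS-washed. Cells were incubated with radioiodinated test compound (~3.7 kBq/well) in culture medium at 37°C, 5% CO2, for 0.25–4 h. Co-incubation used unlabeled analog (0–100 µM) for 3 h, or 0.1%/1% versus 10% FBS. After ice-cold PBS washes and 5 min RT lysis, lysate, supernatant and washes were gamma-counted. Uptake is % incubation dose/well.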

[4] = 5 min after i.v. injection, listed as 125I-labeled 1

For `CCCCc1ccc(NS(=O)(=O)c2ccc(C)c(C(=O)N3CCN(c4ccccc4I)CC3)c2)cc1` [Compound 1, N-(4-Butylphenyl)-3-(4-(2-iodophenyl)piperazine-1-carbonyl)-4-methylbenzenesulfonamide], the “decrease of 2-HG concentration in mutant IDH1 cell supernatants” value [1] was 43%, the IC50 (IDH1-R132H; 0.19 – 392 µM) was 1.7 µM and ~2 µM and the inhibition at 392 µM (IDH1-R132H) was roughly 100%.

With `CCCCc1ccc(NS(=O)(=O)c2ccc(C)c(C(=O)N3CCN(c4ccc(I)cc4)CC3)c2)cc1` [Compound 2, N-(4-Butylphenyl)-3-(4-(4-iodophenyl)piperazine-1-carbonyl)-4-methylbenzenesulfonamide] the “activity against mutant IDH1 (in words)” value (IDH1-R132H; purified IDH1-R132H enzyme, 0.19 – 392 µM) was “did not show any significant activity”.

For `CCCCc1ccc(NS(=O)(=O)c2ccc(C)c(C(=O)N3CCN(c4ccccc4OCCF)CC3)c2)cc1` [Compound 4, N-(4-Butylphenyl)-3-(4-(2-(2-fluoroethoxy)phenyl)piperazine-1-carbonyl)-4-methylbenzenesulfonamide], the “decrease of 2-HG concentration in mutant IDH1 cell supernatants” value [1] was 50%, the IC50 (IDH1-R132H; 0.19 – 392 µM) was 2.3 µM and ~2 µM and the inhibition at 392 µM (IDH1-R132H) was roughly 100%.

In the case of `CCCCc1ccc(NS(=O)(=O)c2ccc(C)c(C(=O)N3CCN(c4ccc(OCCF)cc4)CC3)c2)cc1` [Compound 5, N-(4-Butylphenyl)-3-(4-(4-(2-fluoroethoxy)phenyl)piperazine-1-carbonyl)-4-methylbenzenesulfonamide], the IC50 (IDH1-R132H; 0.19 – 392 µM) is reported as 1.2 µM, the “maximal enzyme inhibition (inhibitory efficiency)” value (IDH1-R132H; purified IDH1-R132H enzyme, tested range 0.19 – 392 µM, 392 µM) is reported as 26.4% and the inhibition at 392 µM (IDH1-R132H) is reported as roughly 30%.

Work on `COc1ccccc1N1CCN(C(=O)c2cc(S(=O)(=O)Nc3ccc(CCCF)cc3)ccc2C)CC1` [Compound 6, N-(4-(3-Fluoropropyl)phenyl)-3-(4-(2-methoxyphenyl)piperazine-1-carbonyl)-4-methylbenzenesulfonamide] yielded an IC50 (IDH1-R132H; 0.19 – 392 µM) of 2.7 µM and an inhibition at 392 µM (IDH1-R132H) of 99%.

In the case of `COc1ccccc1N1CCN(C(=O)c2cc(S(=O)(=O)Nc3ccc(CCCCF)cc3)ccc2C)CC1` [Compound 7, N-(4-(4-Fluorobutyl)phenyl)-3-(4-(2-methoxyphenyl)piperazine-1-carbonyl)-4-methylbenzenesulfonamide], the IC50 (IDH1-R132H; 0.19 – 392 µM) is reported as 2.4 µM and the inhibition at 392 µM (IDH1-R132H) is reported as 81%.

In the case of `CCCCc1ccc(NS(=O)(=O)c2ccc(C)c(C(=O)N3CCN(c4ccccc4OC)CC3)c2)cc1` [Compound A, N-(4-butylphenyl)-3-(4-(2-methoxyphenyl)piperazine-1-carbonyl)-4-methylbenzenesulfonamide, reference compound], the IC50 (mutant IDH1-R132H enzyme) is given as less than 1 µM, the IC50 (IDH1-R132H; 0.19 – 392 µM) is given as 2.2 µM and the inhibition at 392 µM (IDH1-R132H) is given as roughly 100%.

For `CCCCc1ccc(NS(=O)(=O)c2ccc(C)c(C(=O)N3CCN(c4ccccc4[125I])CC3)c2)cc1` [[^125I]1, N-(4-Butylphenyl)-3-(4-(2-[^125I]iodophenyl)piperazine-1-carbonyl)-4-methylbenzenesulfonamide], the “uptake in the brain” value ([2]; 1 – 4 h after injection) was no more than 0.07 %ID/g, the “Biodistribution, Bladder” value ([2]; 5 min after i.v. injection) was 0.03 ± 0.01 %ID and the “Biodistribution, Blood” value ([2]; 5 min after i.v. injection) was “about 12 %ID”. The “Biodistribution, Bone” value ([2]; 5 min after i.v. injection) was 3.92 ± 1.45 %ID, the “Biodistribution, Brain” value ([2]; 5 min after i.v. injection) was 0.15 ± 0.05 %ID and the “Biodistribution, Heart” value ([2]; 5 min after i.v. injection) was 1.11 ± 0.39 %ID. For the same compound, the “Biodistribution, Intestines” value ([2]; 5 min after i.v. injection) was 6.37 ± 5.80 %ID, the “Biodistribution, Kidneys” value ([2]; 5 min after i.v. injection) was 3.50 ± 1.08 %ID and the “Biodistribution, Liver” value ([2]; 5 min after i.v. injection) was “About 30 %ID”. The “Biodistribution, Lungs” value ([2]; 5 min after i.v. injection) was 1.69 ± 0.83 %ID, the “Biodistribution, Muscle” value ([2]; 5 min after i.v. injection) was 13.79 ± 4.85 %ID and the “Biodistribution, Skin” value ([2]; 5 min after i.v. injection) was 3.31 ± 0.74 %ID. For the same compound, the “Biodistribution, Spleen” value ([2]; 5 min after i.v. injection) was 0.36 ± 0.12 %ID, the “Biodistribution, Stomach” value ([2]; 5 min after i.v. injection) was 0.40 ± 0.12 %ID and the “Biodistribution, Thyroid” value ([2]; 5 min after i.v. injection) was 0.32 ± 0.18 %ID. For the same compound, the “Biodistribution, Blood” value [2, 4] was 11.83 ± 1.99 %ID, the “Biodistribution, Liver” value [2, 4] was 29.43 ± 5.60 %ID and the “activity concentration in the thyroid gland” value ([2]; 5 min after injection) was 1.69 ± 0.93 %ID/g. The “uptake in the brain” value ([2]; 5 min after injection) was 0.39 ± 0.13 %ID, the “Biodistribution, Bladder” value ([2]; 1 h after i.v. injection) was 0.01 ± 0.01 %ID and the “Biodistribution, Blood” value ([2]; 1 h after i.v. injection) was 0.71 ± 0.27 %ID. The “Biodistribution, Bone” value ([2]; 1 h after i.v. injection) was 1.21 ± 0.14 %ID, the “Biodistribution, Brain” value ([2]; 1 h after i.v. injection) was 0.03 ± 0.01 %ID and the “Biodistribution, Heart” value ([2]; 1 h after i.v. injection) was 0.12 ± 0.02 %ID. For the same compound, the “Biodistribution, Intestines” value ([2]; 1 h after i.v. injection) was 38.13 ± 1.49 %ID, the “Biodistribution, Kidneys” value ([2]; 1 h after i.v. injection) was 0.88 ± 0.14 %ID and the “Biodistribution, Liver” value ([2]; 1 h after i.v. injection) was 13.30 ± 0.69 %ID. The “Biodistribution, Lungs” value ([2]; 1 h after i.v. injection) was 0.17 ± 0.02 %ID, the “Biodistribution, Muscle” value ([2]; 1 h after i.v. injection) was 8.21 ± 0.77 %ID and the “Biodistribution, Skin” value ([2]; 1 h after i.v. injection) was 2.90 ± 1.07 %ID. For the same compound, the “Biodistribution, Spleen” value ([2]; 1 h after i.v. injection) was 0.05 ± 0.01 %ID, the “Biodistribution, Stomach” value ([2]; 1 h after i.v. injection) was 0.65 ± 0.18 %ID and the “Biodistribution, Thyroid” value ([2]; 1 h after i.v. injection) was 0.04 ± 0.03 %ID. The “maximum excreted into the urine” value ([2]; 1 h after injection) was 2.84 % ID, the “Biodistribution, Bladder” value ([2]; 2 h after i.v. injection) was 0.02 ± 0.03 %ID and the “Biodistribution, Blood” value ([2]; 2 h after i.v. injection) was 0.29 ± 0.09 %ID. The “Biodistribution, Bone” value ([2]; 2 h after i.v. injection) was 0.60 ± 0.29 %ID, the “Biodistribution, Brain” value ([2]; 2 h after i.v. injection) was 0.02 ± 0.01 %ID and the “Biodistribution, Heart” value ([2]; 2 h after i.v. injection) was 0.04 ± 0.01 %ID. The “Biodistribution, Intestines” value ([2]; 2 h after i.v. injection) was 53.24 ± 7.84 %ID, the “Biodistribution, Kidneys” value ([2]; 2 h after i.v. injection) was 0.43 ± 0.15 %ID and the “Biodistribution, Liver” value ([2]; 2 h after i.v. injection) was 6.57 ± 1.77 %ID. The “Biodistribution, Lungs” value ([2]; 2 h after i.v. injection) was 0.07 ± 0.03 %ID, the “Biodistribution, Muscle” value ([2]; 2 h after i.v. injection) was 3.91 ± 0.87 %ID and the “Biodistribution, Skin” value ([2]; 2 h after i.v. injection) was 1.25 ± 0.53 %ID. For the same compound, the “Biodistribution, Spleen” value ([2]; 2 h after i.v. injection) was 0.03 ± 0.01 %ID, the “Biodistribution, Stomach” value ([2]; 2 h after i.v. injection) was 0.63 ± 0.82 %ID and the “Biodistribution, Thyroid” value ([2]; 2 h after i.v. injection) was 0.05 ± 0.05 %ID. The “activity in the hepatobiliary system” value ([2]; 2 h after injection) was “approximately 60 % ID”, the “Biodistribution, Bladder” value ([2]; 4 h after i.v. injection) was 0.01 ± 0.01 %ID and the “Biodistribution, Blood” value ([2]; 4 h after i.v. injection) was “about 0.13 %ID”. For the same compound, the “Biodistribution, Bone” value ([2]; 4 h after i.v. injection) was 0.22 ± 0.14 %ID, the “Biodistribution, Brain” value ([2]; 4 h after i.v. injection) was 0.01 ± 0.00 %ID and the “Biodistribution, Heart” value ([2]; 4 h after i.v. injection) was 0.01 ± 0.00 %ID. The “Biodistribution, Intestines” value ([2]; 4 h after i.v. injection) was 41.40 ± 6.02 %ID, the “Biodistribution, Kidneys” value ([2]; 4 h after i.v. injection) was 0.16 ± 0.03 %ID and the “Biodistribution, Liver” value ([2]; 4 h after i.v. injection) was 3.41 ± 0.62 %ID. The “Biodistribution, Lungs” value ([2]; 4 h after i.v. injection) was 0.03 ± 0.01 %ID, the “Biodistribution, Muscle” value ([2]; 4 h after i.v. injection) was 1.57 ± 0.34 %ID and the “Biodistribution, Skin” value ([2]; 4 h after i.v. injection) was 0.56 ± 0.09 %ID. For the same compound, the “Biodistribution, Spleen” value ([2]; 4 h after i.v. injection) was 0.01 ± 0.01 %ID, the “Biodistribution, Stomach” value ([2]; 4 h after i.v. injection) was 1.22 ± 2.12 %ID and the “Biodistribution, Thyroid” value ([2]; 4 h after i.v. injection) was 0.06 ± 0.03 %ID. The “Biodistribution, Blood” value ([2]; 4 h after i.v. injection, listed as 125I-labeled 1) was 0.13 ± 0.01 %ID, the “activity concentration in the thyroid gland” value ([2]; 4 h after injection) was 0.42 ± 0.16 %ID/g and the “activity concentration in the vital organs except liver” value ([2]; 4 h after injection) was less than 0.2 % ID/g. The “average uptake ratio mutant-IDH1 / WT-IDH1 cell lines” value ([3]; 2 h incubation) was 1.66, the “maximal increase in uptake versus no-carrier-added tracer” value ([3]; co-incubation with 10 µM unlabeled 1, 3 h) was 53 fold and the “cell uptake, % of the added activity” value ([3]; 15 min incubation) was “about 0.5%”. For the same compound, the “cell uptake, % of the added activity” value ([3]; 3 h incubation) was 0.80 ± 0.04%.
